Reference: article PMC7703486 (Angewandte Chemie (International ed. in English), 2020)
pIC50: −log10 of the molar value. Read-outs that look alike come from different tables or passages of the source.

Tests used:
CDK2/cyclin A = CDK2/cyclin A (Homo sapiens, UniProt P24941); experiment: Biochemical assay CDK2/cyclin A
CDK1/cyclin B = CDK1/cyclin B (Homo sapiens, UniProt P06493); experiment: Biochemical assay CDK1/cyclin B
CDK7 = CDK7 (Homo sapiens, UniProt P50613); experiment: Immunoblot degradation in Jurkat cells, CDK7; assay type: cell-based; settings: 6 hours
Sequence of CDK7 (P50613 whole entry): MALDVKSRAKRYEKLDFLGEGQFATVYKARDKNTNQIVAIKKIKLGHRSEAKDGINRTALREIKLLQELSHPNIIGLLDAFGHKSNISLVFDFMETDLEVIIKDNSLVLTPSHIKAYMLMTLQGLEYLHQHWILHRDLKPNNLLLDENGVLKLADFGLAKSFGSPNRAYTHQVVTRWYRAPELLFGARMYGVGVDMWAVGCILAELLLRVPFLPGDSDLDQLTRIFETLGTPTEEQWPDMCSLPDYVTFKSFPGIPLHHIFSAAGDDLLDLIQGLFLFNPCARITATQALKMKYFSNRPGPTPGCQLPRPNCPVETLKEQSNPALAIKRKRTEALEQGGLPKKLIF

CDK2 [1] = target: T1, CDK2 (Homo sapiens, UniProt P24941); experiment: Immunoblot degradation in Jurkat cells, CDK2; assay type: cell-based; settings: 6 hours
How it was run: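 Jurkat cells exposed 6 h to test compound, at 1 μM in the initial degrader screen and otherwise at the indicated concentrations, then CDK2 read by immunoblot. Cereblon dependence was checked with an analogue carrying a methylated glutarimide that cannot engage cereblon, under the same 6 h conditions.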

CDK4 [2] = target: T2, CDK4 (Homo sapiens, UniProt P11802); experiment: Immunoblot degradation in OVCAR8 cells, CDK4; assay type: cell-based; settings: OVCAR8 cells (Figure S2)
T2 sequence (P11802 whole entry): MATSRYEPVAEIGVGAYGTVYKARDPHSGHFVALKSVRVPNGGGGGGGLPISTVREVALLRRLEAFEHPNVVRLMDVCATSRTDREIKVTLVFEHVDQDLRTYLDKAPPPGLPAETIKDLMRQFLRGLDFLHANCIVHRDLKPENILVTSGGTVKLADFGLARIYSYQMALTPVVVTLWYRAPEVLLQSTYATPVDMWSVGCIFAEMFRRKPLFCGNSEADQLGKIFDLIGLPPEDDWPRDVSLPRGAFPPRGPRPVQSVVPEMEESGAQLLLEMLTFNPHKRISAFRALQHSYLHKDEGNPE

CDK6 [3] = target: T3, CDK6 (Homo sapiens, UniProt Q00534); experiment: Immunoblot degradation in Jurkat cells, CDK6; assay type: cell-based; settings: 6 hours
T3 sequence (Q00534 whole entry): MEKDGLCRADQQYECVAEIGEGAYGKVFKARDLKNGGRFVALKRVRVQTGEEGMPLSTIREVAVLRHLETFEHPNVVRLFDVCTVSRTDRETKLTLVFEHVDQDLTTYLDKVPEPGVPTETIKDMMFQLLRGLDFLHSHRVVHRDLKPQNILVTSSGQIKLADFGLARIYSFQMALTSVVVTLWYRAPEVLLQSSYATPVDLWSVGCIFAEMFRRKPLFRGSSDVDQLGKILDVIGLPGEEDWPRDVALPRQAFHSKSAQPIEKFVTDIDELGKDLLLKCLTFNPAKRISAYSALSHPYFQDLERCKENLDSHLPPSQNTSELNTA

CDK4 [4] = target: T2, CDK4; experiment: Immunoblot degradation in Jurkat cells, CDK4; assay type: cell-based; settings: 6 hours
CDK5 [5] = target: T4, CDK5 (Homo sapiens, UniProt Q00535); experiment: Immunoblot degradation in Jurkat cells, CDK5; assay type: cell-based; settings: 6 hours
T4 sequence (Q00535 whole entry): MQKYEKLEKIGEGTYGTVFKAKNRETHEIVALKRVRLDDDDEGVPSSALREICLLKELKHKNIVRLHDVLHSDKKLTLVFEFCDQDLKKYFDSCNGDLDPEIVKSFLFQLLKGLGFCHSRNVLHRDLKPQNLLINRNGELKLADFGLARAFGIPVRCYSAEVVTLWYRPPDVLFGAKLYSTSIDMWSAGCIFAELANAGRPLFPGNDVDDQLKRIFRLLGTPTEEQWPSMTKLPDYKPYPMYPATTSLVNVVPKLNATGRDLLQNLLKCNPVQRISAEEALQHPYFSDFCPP

CDK6 [6] = target: T3, CDK6; experiment: Immunoblot degradation in OVCAR8 cells, CDK6; assay type: cell-based; settings: OVCAR8 cells (Figure S2)
CDK1 [7] = target: T5, CDK1 (Homo sapiens, UniProt P06493); experiment: Immunoblot degradation in Jurkat cells, CDK1; assay type: cell-based; settings: 6 hours
T5 sequence (P06493 whole entry): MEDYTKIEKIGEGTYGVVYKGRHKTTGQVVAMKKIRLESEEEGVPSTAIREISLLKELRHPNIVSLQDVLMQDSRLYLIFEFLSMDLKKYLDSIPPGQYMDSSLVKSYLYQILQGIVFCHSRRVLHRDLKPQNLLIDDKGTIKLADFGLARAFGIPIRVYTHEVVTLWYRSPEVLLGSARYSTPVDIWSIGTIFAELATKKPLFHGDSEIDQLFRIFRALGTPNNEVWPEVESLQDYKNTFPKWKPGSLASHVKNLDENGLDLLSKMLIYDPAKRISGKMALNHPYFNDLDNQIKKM

CDK9 = CDK9 (Homo sapiens, UniProt P50750); experiment: Immunoblot degradation in Jurkat cells, CDK9; assay type: cell-based; settings: 6 hours
Sequence of CDK9 (P50750 whole entry): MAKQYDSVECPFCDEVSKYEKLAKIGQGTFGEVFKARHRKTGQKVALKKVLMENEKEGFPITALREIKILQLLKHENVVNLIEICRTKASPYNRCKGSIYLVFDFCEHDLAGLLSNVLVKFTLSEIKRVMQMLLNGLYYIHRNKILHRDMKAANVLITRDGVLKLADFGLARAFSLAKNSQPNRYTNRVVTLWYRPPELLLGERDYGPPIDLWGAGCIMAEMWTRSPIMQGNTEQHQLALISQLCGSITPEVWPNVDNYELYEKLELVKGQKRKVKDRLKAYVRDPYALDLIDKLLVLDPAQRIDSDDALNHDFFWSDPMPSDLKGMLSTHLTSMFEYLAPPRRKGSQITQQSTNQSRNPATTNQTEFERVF

CDK9/cyclin T1 = CDK9/cyclin T1 (Homo sapiens, UniProt P50750); experiment: Biochemical assay CDK9/cyclin T1
Sequence of CDK9/cyclin T1 (P50750 whole entry): as above
Sequence of CDK9/cyclin T1 (O60563 whole entry partner): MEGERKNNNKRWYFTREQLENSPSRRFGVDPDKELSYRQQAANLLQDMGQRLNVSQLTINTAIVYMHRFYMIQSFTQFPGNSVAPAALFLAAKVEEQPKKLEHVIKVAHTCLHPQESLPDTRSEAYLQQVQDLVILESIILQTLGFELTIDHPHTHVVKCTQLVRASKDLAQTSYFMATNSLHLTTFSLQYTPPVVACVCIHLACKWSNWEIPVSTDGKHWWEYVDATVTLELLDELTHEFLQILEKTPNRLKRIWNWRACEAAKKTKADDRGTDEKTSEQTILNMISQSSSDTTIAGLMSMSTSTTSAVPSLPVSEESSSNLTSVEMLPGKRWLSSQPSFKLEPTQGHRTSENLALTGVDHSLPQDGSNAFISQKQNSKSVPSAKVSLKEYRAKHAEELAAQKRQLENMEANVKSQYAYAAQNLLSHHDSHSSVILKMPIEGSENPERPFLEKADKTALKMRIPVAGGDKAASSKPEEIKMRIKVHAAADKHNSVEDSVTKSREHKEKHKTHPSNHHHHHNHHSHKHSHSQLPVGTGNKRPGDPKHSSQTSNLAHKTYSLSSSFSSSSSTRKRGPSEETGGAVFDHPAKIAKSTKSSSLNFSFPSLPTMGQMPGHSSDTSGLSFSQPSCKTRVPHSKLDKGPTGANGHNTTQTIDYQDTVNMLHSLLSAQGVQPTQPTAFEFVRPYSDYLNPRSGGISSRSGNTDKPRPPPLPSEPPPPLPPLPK

CDK7/cyclin H = CDK7/cyclin H (Homo sapiens, UniProt P50613); experiment: Biochemical assay CDK7/cyclin H
Sequence of CDK7/cyclin H (P50613 whole entry): as the sequence (P50613 whole entry) above
Sequence of CDK7/cyclin H (P51946 whole entry partner): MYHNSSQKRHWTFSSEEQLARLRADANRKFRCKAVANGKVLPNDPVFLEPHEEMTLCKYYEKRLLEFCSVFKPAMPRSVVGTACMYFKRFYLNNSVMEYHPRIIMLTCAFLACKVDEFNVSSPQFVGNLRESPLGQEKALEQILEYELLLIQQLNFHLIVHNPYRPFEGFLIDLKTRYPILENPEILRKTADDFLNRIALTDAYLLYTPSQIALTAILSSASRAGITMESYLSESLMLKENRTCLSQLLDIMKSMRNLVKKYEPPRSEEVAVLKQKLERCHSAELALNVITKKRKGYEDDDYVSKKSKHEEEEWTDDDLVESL

CDK6/cyclin D1 = CDK6/cyclin D1 (Homo sapiens, UniProt Q00534); experiment: Biochemical assay CDK6/cyclin D1
Sequence of CDK6/cyclin D1 (Q00534 whole entry): as the sequence (Q00534 whole entry) above
Sequence of CDK6/cyclin D1 (P24385 whole entry partner): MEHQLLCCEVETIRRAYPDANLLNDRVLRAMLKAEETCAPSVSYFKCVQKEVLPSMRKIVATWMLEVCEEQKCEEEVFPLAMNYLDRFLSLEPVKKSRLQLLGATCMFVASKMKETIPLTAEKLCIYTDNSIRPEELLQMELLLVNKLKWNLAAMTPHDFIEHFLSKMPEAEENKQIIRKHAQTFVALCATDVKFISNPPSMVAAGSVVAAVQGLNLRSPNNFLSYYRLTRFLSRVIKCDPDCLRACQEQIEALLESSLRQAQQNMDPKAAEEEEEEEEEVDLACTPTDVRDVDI

CDK4/cyclin D1 = CDK4/cyclin D1 (Homo sapiens, UniProt P11802); experiment: Biochemical assay CDK4/cyclin D1
Sequence of CDK4/cyclin D1 (P11802 whole entry): as the sequence (P11802 whole entry) above
Sequence of CDK4/cyclin D1 (P24385 whole entry partner): as the sequence (P24385 whole entry partner) above

CDK5/p25 = CDK5/p25 (Homo sapiens, UniProt Q00535); experiment: Biochemical assay CDK5/p25
Sequence of CDK5/p25 (Q00535 whole entry): as the sequence (Q00535 whole entry) above
Sequence of CDK5/p25 (Q15078 99-307 partner limits assumed): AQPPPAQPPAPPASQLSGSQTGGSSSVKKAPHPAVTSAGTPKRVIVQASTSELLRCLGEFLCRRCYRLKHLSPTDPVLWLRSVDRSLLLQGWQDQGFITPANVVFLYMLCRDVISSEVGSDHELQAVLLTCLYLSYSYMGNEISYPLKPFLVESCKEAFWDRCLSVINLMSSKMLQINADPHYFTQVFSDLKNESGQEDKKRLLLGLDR

CDK5 [8] = target: T4, CDK5; experiment: Pulse-chase SILAC MS proteomics in OVCAR8 cells, CDK5; assay type: cell-based; settings: OVCAR8, 250 nM, 6 hours
CDK2 [9] = target: T1, CDK2; experiment: Pulse-chase SILAC MS proteomics in OVCAR8 cells, CDK2; assay type: cell-based; settings: OVCAR8, 250 nM, 6 hours
STK33 = STK33 (Homo sapiens, UniProt Q9BYT3); experiment: Pulse-chase SILAC MS proteomics in OVCAR8 cells, STK33; assay type: cell-based; settings: OVCAR8, 250 nM, 6 hours
CDK1 [10] = target: T5, CDK1; experiment: Immunoblot degradation in OVCAR8 cells, CDK1; assay type: cell-based; settings: 6 hours
CDK2 [11] = target: T1, CDK2; experiment: Immunoblot degradation in CRBN-null Jurkat cells, CDK2; assay type: cell-based; settings: 6 hours
How it was run: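 Used to test whether degradation requires cereblon: CRBN-null Jurkat cells treated 6 h with test compound, then CDK2 levels read by immunoblot.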

CDK2 [12] = target: T1, CDK2; experiment: KINOMEscan, CDK2; assay type: binding; settings: 1 μM; only CDK with potent inhibition; CDK1 not in panel
CDK5 [13] = target: T4, CDK5; experiment: Immunoblot degradation in OVCAR8 cells, CDK5; assay type: cell-based; settings: 6 hours
Aurora A [14] = target: T6, Aurora A (Homo sapiens, UniProt O14965); experiment: Degradation in OVCAR8 cells, Aurora A; assay type: cell-based; settings: OVCAR8, same conditions (Figure S3)
T6 sequence (O14965 1-403): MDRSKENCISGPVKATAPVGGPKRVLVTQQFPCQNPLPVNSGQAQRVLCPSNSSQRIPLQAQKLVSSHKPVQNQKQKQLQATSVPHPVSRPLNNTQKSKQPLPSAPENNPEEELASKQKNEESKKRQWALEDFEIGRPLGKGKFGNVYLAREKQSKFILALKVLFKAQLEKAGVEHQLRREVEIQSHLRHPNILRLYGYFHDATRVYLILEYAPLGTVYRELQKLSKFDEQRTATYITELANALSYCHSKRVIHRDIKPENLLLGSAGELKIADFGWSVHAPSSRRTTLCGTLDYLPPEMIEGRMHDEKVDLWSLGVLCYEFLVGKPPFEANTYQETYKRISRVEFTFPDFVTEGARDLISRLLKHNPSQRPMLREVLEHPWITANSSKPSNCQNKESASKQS

RSK1 (RPS6KA1) = RSK1 (RPS6KA1) (Homo sapiens, UniProt Q15418); experiment: Pulse-chase SILAC MS proteomics in OVCAR8 cells, RSK1; assay type: cell-based; settings: OVCAR8, 250 nM, 6 hours
CRBN = CRBN (Homo sapiens, UniProt Q96SW2); experiment: Cellular CRBN engagement assay; assay type: cell-based
Aurora A [15] = target: T6, Aurora A; experiment: Biochemical activity assay Aurora A
OVCAR8 cells = experiment: Growth rate inhibition in OVCAR8 cells; assay type: cell-based
more than 400 kinases = experiment: KINOMEscan panel profiling; assay type: binding; settings: 1 μM
Aurora A [16] = target: T6, Aurora A; experiment: Pulse-chase SILAC MS proteomics in OVCAR8 cells, Aurora A; assay type: cell-based; settings: OVCAR8, 250 nM, 6 hours
JNK2 (MAPK9) = JNK2 (MAPK9) (Homo sapiens, UniProt P45984); experiment: Pulse-chase SILAC MS proteomics in OVCAR8 cells, JNK2; assay type: cell-based; settings: OVCAR8, 250 nM, 6 hours
CDK2 [17] = target: T1, CDK2; experiment: Immunoblot degradation in OVCAR8 cells, CDK2; assay type: cell-based; settings: 6 hours
[18] = read-out: CDK2/cyclin A IC50, Table 1, degraders, tested in duplicate
[19] = read-out: CDK1/cyclin B IC50, Table 1, degraders, tested in duplicate
[20] = read-out: CDK2 IC50, Table 2, w/cyclin A, duplicate
[21] = read-out: CDK1 IC50, Table 2, w/cyclin B, duplicate
[22] = read-out: CDK6 IC50, Table 2, w/cyclin D1, duplicate
[23] = read-out: CDK4 IC50, Table 2, w/cyclin D1, duplicate
[24] = read-out: CDK5 IC50, Table 2, w/p25, duplicate

Sequence of CDK1/cyclin B (P06493 whole entry): as the sequence (P06493 whole entry) above
Sequence of CDK1/cyclin B (P14635 whole entry partner): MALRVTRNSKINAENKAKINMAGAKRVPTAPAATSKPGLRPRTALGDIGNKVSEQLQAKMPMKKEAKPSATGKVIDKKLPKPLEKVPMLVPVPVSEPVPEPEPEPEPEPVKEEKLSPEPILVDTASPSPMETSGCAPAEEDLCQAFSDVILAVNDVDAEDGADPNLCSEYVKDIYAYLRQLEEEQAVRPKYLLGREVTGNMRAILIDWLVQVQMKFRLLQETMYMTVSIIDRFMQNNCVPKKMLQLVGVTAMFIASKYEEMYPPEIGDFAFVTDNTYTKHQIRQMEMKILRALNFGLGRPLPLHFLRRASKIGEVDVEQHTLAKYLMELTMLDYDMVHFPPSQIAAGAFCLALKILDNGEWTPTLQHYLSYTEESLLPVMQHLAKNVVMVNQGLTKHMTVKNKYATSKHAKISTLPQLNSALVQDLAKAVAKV

SMILES: NC(=O)c1c(F)cccc1Nc1nc(NC2CCN(S(=O)(=O)CCNC(=O)CCOCCOCCOCCOCCOc3cccc4c3C(=O)N(C3CCC(=O)NC3=O)C4=O)CC2)ncc1Br (stereo not drawn) [TMX-1111]
- pIC50 (CDK2/cyclin A; [18]): 8.19
- pIC50 (CDK1/cyclin B; [19]): 8.02

SMILES: NC(=O)c1c(F)cccc1Nc1nc(NC2CCN(S(=O)(=O)CCNC(=O)CCOCCOCCOc3cccc4c3C(=O)N(C3CCC(=O)NC3=O)C4=O)CC2)ncc1Br (stereo not drawn) [TMX-1128]
- pIC50 (CDK2/cyclin A; [18]): 8.31
- pIC50 (CDK1/cyclin B; [19]): 7.94

SMILES: NC(=O)c1c(F)cccc1Nc1nc(NC2CCN(S(=O)(=O)CCNC(=O)CCOCCOCCOCCOCCOCCOCCOCCOCCOc3cccc4c3C(=O)N(C3CCC(=O)NC3=O)C4=O)CC2)ncc1Br (stereo not drawn) [TMX-1146]
- pIC50 (CDK2/cyclin A; [18]): 8.14
- pIC50 (CDK1/cyclin B; [19]): 7.81

SMILES: NC(=O)c1c(F)cccc1Nc1nc(NC2CCN(S(=O)(=O)CCNC(=O)CCCCCCCCOc3cccc4c3C(=O)N(C3CCC(=O)NC3=O)C4=O)CC2)ncc1Br (stereo not drawn) [TMX-1160]
- CDK7 degradation (CDK7; immunoblot (Figure 2B)): not degraded
- CDK2 degradation (CDK2 [1]; 1 μM): induced CDK2 degradation
- pIC50 (CDK2/cyclin A; [18]): 7.54
- CDK4 degradation (CDK4 [2]): not degraded
- CDK6 degradation (CDK6 [3]; immunoblot (Figure 2B)): potently degraded
- CDK4 degradation (CDK4 [4]; immunoblot (Figure 2B)): potently degraded
- pIC50 (CDK1/cyclin B; [19]): 8.07
- CDK5 degradation (CDK5 [5]; immunoblot (Figure 2B)): potently degraded
- CDK6 degradation (CDK6 [6]): not degraded
- CDK1 degradation (CDK1 [7]; 1 μM): no CDK1 degradation was observed
- CDK9 degradation (CDK9; immunoblot (Figure 2B)): not degraded

SMILES: NC(=O)c1c(F)cccc1Nc1nc(NC2CCN(S(=O)(=O)CCNC(=O)CCCCCCCOc3cccc4c3C(=O)N(C3CCC(=O)NC3=O)C4=O)CC2)ncc1Br (stereo not drawn) [TMX-1162]
- CDK2 degradation (CDK2 [1]; 1 μM): induced CDK2 degradation
- pIC50 (CDK2/cyclin A; [18]): 7.77
- pIC50 (CDK1/cyclin B; [19]): 8.07
- CDK1 degradation (CDK1 [7]; 1 μM): no CDK1 degradation was observed

SMILES: NC(=O)c1c(F)cccc1Nc1nc(NC2CCN(S(=O)(=O)CCNC(=O)CCCCCOc3cccc4c3C(=O)N(C3CCC(=O)NC3=O)C4=O)CC2)ncc1Br (stereo not drawn) [TMX-1169]
- pIC50 (CDK2/cyclin A; [18]): 7.69
- pIC50 (CDK1/cyclin B; [19]): 7.51

SMILES: CS(=O)(=O)N1CCC(Nc2ncc(Br)c(Nc3cccc(F)c3C(N)=O)n2)CC1 [TMX-2039]
- enzymatic IC50 CDK2 (CDK2/cyclin A; Figure 1): low nanomolar
- enzymatic IC50 CDK9 (CDK9/cyclin T1; Figure 1): low nanomolar
- enzymatic IC50 CDK1 (CDK1/cyclin B; Figure 1): low nanomolar
- enzymatic IC50 CDK7 (CDK7/cyclin H; Figure 1): low nanomolar
- enzymatic IC50 CDK6 (CDK6/cyclin D1; Figure 1): low nanomolar
- enzymatic IC50 CDK4 (CDK4/cyclin D1; Figure 1): low nanomolar

SMILES: NC(=O)c1c(F)cccc1Nc1nc(Nc2ccc(S(=O)(=O)NCCOCCOCCOCCOCCNc3cccc4c3C(=O)N(C3CCC(=O)NC3=O)C4=O)cc2)ncc1Br (stereo not drawn) [TMX-2138]
- pIC50 (CDK2/cyclin A; read-out: CDK2/cyclin A IC50, Table 3, duplicate): 7.96
- pIC50 (CDK9/cyclin T1; read-out: CDK9/cyclin T1 IC50, Table 3, duplicate): 7.59
- pIC50 (CDK1/cyclin B; read-out: CDK1/cyclin B IC50, Table 3, duplicate): 8.06
- pIC50 (CDK7/cyclin H; read-out: CDK7/cyclin H IC50, Table 3, duplicate): 6.54
- pIC50 (CDK6/cyclin D1; read-out: CDK6/cyclin D1 IC50, Table 3, duplicate): 6.33
- pIC50 (CDK4/cyclin D1; read-out: CDK4/cyclin D1 IC50, Table 3, duplicate): 6.05
- pIC50 (CDK5/p25; read-out: CDK5/p25 IC50, Table 3, duplicate): 8.15

SMILES: Cc1cc(S(=O)(=O)NCCOCCOCCOCCOCCNc2cccc3c2C(=O)N(C2CCC(=O)NC2=O)C3=O)ccc1Nc1ncc(Br)c(Nc2cccc(F)c2C(N)=O)n1 (stereo not drawn) [TMX-2172]
- CDK7 degradation (CDK7; 250 nM, immunoblot): not affected
- CDK2 degradation (CDK2 [1]; 250 nM): induced CDK2 degradation
- CDK5 degradation (proteomics) (CDK5 [8]): effectively degraded
- pIC50 (CDK2/cyclin A): 8.19
- CDK2 degradation (proteomics) (CDK2 [9]): effectively degraded
- degree of degradation of STK33 (proteomics) (STK33): relatively weak
- CDK1 degradation (CDK1 [10]): remained intact
- CDK2 degradation (CDK2 [11]): no CDK2 degradation was detected
- pIC50 (CDK9/cyclin T1): 5.58
- CDK6 degradation (CDK6 [3]; 250 nM, immunoblot): not affected
- CDK4 degradation (CDK4 [4]; 250 nM, immunoblot): not affected
- pIC50 (CDK1/cyclin B): 7.69
- CDK2 inhibition in KINOMEscan (CDK2 [12]): potent inhibition
- pIC50 (CDK7/cyclin H): 5.58
- pIC50 (CDK6/cyclin D1): 5.65
- pIC50 (CDK4/cyclin D1): 5.13
- CDK5 degradation (CDK5 [13]): degraded in a dose dependent manner
- concentration needed to achieve observable Aurora A degradation (Aurora A [14]): 5 µM
- pIC50 (CDK5/p25): 8.17
- degree of degradation of RSK1 (RPS6KA1) (proteomics) (RSK1 (RPS6KA1)): relatively weak
- pIC50 (CRBN): 7.33
- pIC50 (Aurora A [15]): 6.69
- growth rate inhibitory effect (OVCAR8 cells): strong growth rate inhibitory effects
- growth rate inhibitory potency relative to non-degrading control ZXH-7035 (OVCAR8 cells; 72 hours): approximately 8.5 fold
- CDK5 degradation (CDK5 [5]; immunoblot (Figure 3A)): retained the ability to degrade CDK5
- CDK1 degradation (CDK1 [7]; 250 nM): not affected
- number of kinases with >99% inhibition compared to DMSO (more than 400 kinases): 14
- CDK9 degradation (CDK9; 250 nM, immunoblot): not affected
- Aurora A degradation (proteomics) (Aurora A [16]): effectively degraded
- degree of degradation of JNK2 (MAPK9) (proteomics) (JNK2 (MAPK9)): relatively weak
- CDK2 degradation (CDK2 [17]): degraded in a dose dependent manner

SMILES: Cc1cc(S(N)(=O)=O)ccc1Nc1ncc(Br)c(Nc2cccc(F)c2C(N)=O)n1 [TMX-3010]
- discrimination for inhibiting CDK1, CDK2, and CDK5 over CDK4 and CDK6 (CDK2/cyclin A; benchmarked to CDK2 IC50 value): hundred-fold
- pIC50 (CDK2/cyclin A; [20]): 9.15
- pIC50 (CDK1/cyclin B; [21]): 8.92
- pIC50 (CDK6/cyclin D1; [22]): 7.08
- pIC50 (CDK4/cyclin D1; [23]): 6.87
- pIC50 (CDK5/p25; [24]): 9.05

SMILES: NC(=O)c1c(F)cccc1Nc1nc(Nc2ccc(S(N)(=O)=O)cc2)ncc1Br [TMX-3013]
- pIC50 (CDK2/cyclin A; [20]): > 9.30
- pIC50 (CDK1/cyclin B; [21]): 9.05
- pIC50 (CDK6/cyclin D1; [22]): 7.81
- pIC50 (CDK4/cyclin D1; [23]): 7.61
- pIC50 (CDK5/p25; [24]): 9.30
